# High-throughput results deposited in PubChem BioAssay by Broad Institute.
# PglD DTNB – inhibitors of Campylobacter jejuni PglD acetyltransferase; purified PglD enzyme, DTNB colorimetric CoA detection; inhibition, % at 12.5 µM; 360,000 tested, 0.098% active; AID 602405; in the data active = inhibition above about 16%, passing the limit was not always enough
# CSC inhib – blocks cancer stem cells; AID 2717; inhibition, % at 7.5 µM; cancer stem cell-like cells viability, luminescence; 300,000 tested, 1.1% active; in the data active = inhibition above about 75%; tested in HMLE shEcad cells
# Rtt109 Vps75 – blocks Candida albicans Rtt109/Vps75 acetyltransferase activity | AID 540336 | purified Rtt109/Vps75, ThioGlo CoA-SH fluorescence, 4 h | inhibition, % at 34.9 µM | Q5AAJ8 | 330,000 tested, 0.16% active;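 active = inhibition of at least 50% in every replicate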
# Target sequence (Q5AAJ8 whole entry, looked up): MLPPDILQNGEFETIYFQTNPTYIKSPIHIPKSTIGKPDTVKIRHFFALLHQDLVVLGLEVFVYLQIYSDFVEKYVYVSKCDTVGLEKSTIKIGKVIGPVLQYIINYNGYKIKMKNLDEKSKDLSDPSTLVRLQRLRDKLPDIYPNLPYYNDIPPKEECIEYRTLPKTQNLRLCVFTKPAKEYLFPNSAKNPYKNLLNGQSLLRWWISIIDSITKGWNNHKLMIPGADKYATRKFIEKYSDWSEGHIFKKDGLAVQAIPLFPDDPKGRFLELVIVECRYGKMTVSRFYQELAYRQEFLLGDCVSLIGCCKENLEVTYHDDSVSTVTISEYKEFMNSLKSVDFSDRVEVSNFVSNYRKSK
# SKKanGAS inh – inhibitors of SKKanGAS S. pyogenes growth in kanamycin (SK-promoter or general growth effect). BacTiter-Glo, 6 h. inhibition, % at 7.5 µM. 300,000 tested, 1.3% active;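 active = mean replicate score, as percent of positive control median, at least 50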;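 note: strain carries kanamycin resistance gene driven by streptokinase promoter and grows in 40 µg/ml kanamycin; loss of luminescence reflects streptokinase promoter inhibition or plain growth inhibition; 0% = median of DMSO wells and 100% = positive control at its reference dose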
# FN deposition inh – fibronectin deposition inhibition | AH1F fibroblasts, Alexa488-fibronectin deposition fluorescence, overnight | inhibition, % at 12.6 µM | 350,000 tested, 0.086% active | AID 743247;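 active = mean inhibition across replicates of 30% or more, regardless of how many single replicates reach that level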;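 note: positive control wells lacked labelled fibronectin entirely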
#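 Material: AH1F fibroblast monolayer depositing Alexa488-labelled fibronectin into matrix | Input: 10000 AH1F cells/well | Medium: DMEM plus 2% serum, read in PBS | Reagent: Alexa488-fibronectin, 24 nM final in well | Compound dosing: One dose per compound, pinned | Schedule: 1 h adhesion, overnight exposure | Measured by: Fluorescence at 485 nm excitation, 525 nm emission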
# PfHsp90 yeast 2 – reduces growth (ATP signal) of yeast expressing P. falciparum Hsp90; S. cerevisiae expressing PfHsp90, BacTiter-Glo ATP, 48 h; yeast lacking PDR1 and PDR3 efflux regulators; inhibition, % at 9.4 µM; 310,000 tested, 0.32% active;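 active = every replicate shows inhibition above about 80%, whatever the replicate mean, limit read from the data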;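 note: 0% = DMSO neutral controls and 100% = 20 µM radicicol positive controls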
# The depositor's hits bear a star; ? = inconclusive; . = not tested or not shown. This is a sample that favours compounds with a hit; in the whole collection about 1.7% have one here.
SMILES,PglD DTNB,CSC inhib,Rtt109 Vps75,SKKanGAS inh,FN deposition inh,PfHsp90 yeast 2
COc1c(CC=C(C)C)cc(C2CC(=O)c3c(O)cc(O)cc3O2)c(CC=C(C)C)c1O (stereo not drawn),.,-3,.,109*,.,.
COc1ccc(COc2cc(-c3cccc(OC)c3)nc3ccc(NC(=O)c4ccc(C)cc4)cc23)cc1,-5,69,-7,19,8,12
CO[C@H]1CN(C)C(=O)c2ccc(NC(C)=O)cc2OC[C@@H](C)NC[C@@H]1C,5,.,.,.,-12,.
Cc1cc(/C=C2\SC(=S)N(C)C2=O)c(C)n1-c1cccc(O)c1,.,?,0,91*,-1,-7
O=C(O)CCN1C(=O)/C(=C/c2cn(-c3ccccc3)nc2-c2cccs2)SC1=S,.,.,.,.,-3,-6
CCCCOc1ccc(-c2cc(C(=O)NNC(=S)NCC)c3ccccc3n2)cc1,-9,100*,7,63*,.,-36
COc1cc(-c2nnc(SCC(=O)OC3CCCCC3)o2)cc(OC)c1OC,2,12,59*,3,-3,-7
C[C@@H](NC(=O)C[C@@H]1C[C@H]2c3cc(NC(=O)Nc4ccccc4F)ccc3O[C@H]2[C@@H](CO)O1)c1ccccc1,0,.,.,.,.,.
N#CC1=C(N)Oc2cc(N)ccc2C1c1cccc(Br)c1 (stereo not drawn),-11,82*,4,5,-1,16
O=C(O)c1ccccc1C(=O)N1CCc2c([nH]c3ccccc23)C1C(F)(F)F (stereo not drawn),7,5,.,0,-11,.
COc1cc(OC)cc(C(=O)NNC(=O)C(=O)Nc2cc(OC)c(Cl)cc2OC)c1,-8,2,-48,54*,-3,-18
CN(C)/C=C(\C=N\OCc1ccc(Cl)cc1Cl)C(=O)Nc1ccc(Cl)c(Cl)c1,-1,85*,13,113*,.,-4
Cc1ccc(OCc2cc(C(=O)N3CC4C[C@@H]5CC3C[C@H](C4)C5)no2)cc1C,1,-7,-5,31,8,9
Oc1ccc(/C=C/c2ccc3cccc(O)c3n2)cc1Br,3,93*,-11,89*,14,108*
CCOc1ccc(C(=O)/C=C/c2cn(CN3CCN(C)CC3)c3ccccc23)cc1,-12,100*,-1,.,.,-11
COC(=O)C[C@@H]1CC[C@H](NS(=O)(=O)c2ccc(OC)cc2)[C@H](CO)O1,6,.,.,.,8,.
C[C@@H]1CCCCO[C@H](CN(C)Cc2ccc(C(=O)O)cc2)[C@@H](C)CN([C@H](C)CO)C(=O)c2cc(NS(=O)(=O)c3ccc(Cl)cc3)ccc2O1,2,.,.,.,-4,.
CCOC(=O)c1c(CSc2ccccc2)n(C)c2cc(Br)c(OCC(O)CNC(CO)(CO)CO)cc12 (stereo not drawn),-5,100*,5,3,-9,-31
O=C(NCc1cccs1)c1cc(-c2ccccc2)nc2ccccc12,.,0,7,3,.,16
O=C(c1ccccc1)c1cc2ccc(O)cc2oc1=O,-5,7,16,62*,.,53
O=C(NC(=S)Nc1cccc(Cl)c1N1CCCCC1)c1ccco1,-1,77*,5,36,.,-7
Cc1noc(C)c1NC(=O)Nc1ccc2c(c1)C(=O)N([C@H](C)CO)C[C@H](C)[C@@H](CN(C)C(=O)Nc1cccc3ccccc13)OCCCC[C@@H](C)O2,-2,.,.,.,7,.
CC(=O)OCC1=C(C(=O)O)N2C(=O)C(NC(=O)CCn3nc(C(F)(F)F)c(Br)c3C3CC3)C2SC1 (stereo not drawn),.,0,-16,110*,1,16
C/C(N)=C(/C#N)C(=O)COC(=O)c1cc(-c2ccc(Br)cc2)nc2ccccc12,.,49,1,70*,0,4
CCCCN(CC)S(=O)(=O)c1ccc(C(=O)Nc2nnc(CSC)o2)cc1,1,4,-2,25,1,20
C[C@H]1CN([C@@H](C)CO)C(=O)c2cccc(NC(=O)C3CCOCC3)c2O[C@H]1CN(C)Cc1ccccc1,-3,.,.,.,.,.
CC1(C)CCCC2(C)C1CCC1(C)OC(=O)CCC12 (stereo not drawn),-4,.,.,.,.,.
COc1ccc(/C=C2\Sc3ccc(C(=O)N4CCOCC4)cc3N(C)C2=O)cc1,-3,-1,4,60*,-6,19
C/C(=N\NC(=O)c1nnn(-c2nonc2N)c1CN(C)c1ccccc1)c1ccccc1O,0,98*,9,50*,2,-8
CS(=O)(=O)c1sc2nc(-c3cccs3)cc(-c3ccccc3)c2c1N,.,99*,8,41,.,-9
